Data from ChEMBL document CHEMBL2176870 (J Med Chem, 2012).
In brackets after ≈: the same amount, converted by molar mass. Activity calls are given as the source filed them. The calls are words filed in the database; no cut-off is given here.

Columns and labels:
[1] = Plasma clearance in Sprague-Dawley rat plasma at 2 x 50 mg/kg, iv; assay type: ADME, organism-based; set-up: dose 50 mg/kg, route intravenous
Escherichia coli [2] = assay: Antibacterial activity against Escherichia coli; assay type: functional
Moraxella catarrhalis = assay: Antibacterial activity against Moraxella catarrhalis; assay type: functional
Haemophilus influenzae = assay: Antibacterial activity against Haemophilus influenzae; assay type: functional
Neisseria meningitidis = assay: Antibacterial activity against Neisseria meningitidis; assay type: functional
Neisseria gonorrhoeae = assay: Antibacterial activity against Neisseria gonorrhoeae; assay type: functional
Staphylococcus aureus [3] = assay: Antibacterial activity against methicillin-resistant Staphylococcus aureus NRS384 assessed as killing activity at 600 to 1200 mg q8h with prolonged infusion of 2 hrs; assay type: functional, organism-based
Staphylococcus aureus [4] = assay: Antibacterial activity against methicillin-resistant Staphylococcus aureus NRS384 assessed as killing activity at 600 to 1200 mg q6h with prolonged infusion of 2 hrs; assay type: functional, organism-based
Staphylococcus aureus [5] = assay: Antibacterial activity against methicillin-resistant Staphylococcus aureus NRS385 infected in Swiss mouse; assay type: functional
In short: (§1)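 Murine lethal systemic infection by intraperitoneal MRSA challenge. A single subcutaneous dose was given 5 min after infection.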

Staphylococcus aureus [6] = assay: Antibacterial activity against methicillin-resistant Staphylococcus aureus NRS384 infected in Swiss mouse; assay type: functional; in short: as §1
Staphylococcus aureus [7] = assay: Antibacterial activity against methicillin-resistant Staphylococcus aureus NRS382 infected in Swiss mouse; assay type: functional; in short: as §1
Staphylococcus aureus [8] = assay: Antibacterial activity against methicillin-resistant Staphylococcus aureus NRS385; assay type: functional
In short: (§2)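 CLSI broth microdilution: serial 2-fold dilutions from 0.06 to 64 μg/mL in cation-adjusted Mueller–Hinton broth, inoculum 5 × 10^5 CFU/mL, 35 °C for 18 h. MIC is the lowest concentration with no visible growth.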

Staphylococcus aureus [9] = assay: Antibacterial activity against methicillin-resistant Staphylococcus aureus NRS384; assay type: functional; in short: as §2
Staphylococcus aureus [10] = assay: Antibacterial activity against methicillin-resistant Staphylococcus aureus NRS382; assay type: functional; in short: as §2
[11] = Terminal elimination half life in Sprague-Dawley rat lung at 2 x 50 mg/kg, iv; assay type: ADME, organism-based; set-up: dose 50 mg/kg, route intravenous; conditions: read-out: beta t1/2 (converted)
In short: (§3)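 Female Sprague–Dawley rats given two iv doses of 50 mg/kg. Levels measured in plasma, liver, kidney, brain, heart and lung. Cmax reported as ng/g for tissue and ng/mL for plasma; AUC(0–∞) as ng·h/mL. Half-life is the terminal elimination value.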

[12] = Terminal elimination half life in Sprague-Dawley rat liver at 2 x 50 mg/kg, iv; assay type: ADME, organism-based; set-up: dose 50 mg/kg, route intravenous; conditions: read-out: beta t1/2 (converted); in short: as §3
[13] = Terminal elimination half life in Sprague-Dawley rat plasma at 2 x 50 mg/kg, iv; assay type: ADME, organism-based; set-up: dose 50 mg/kg, route intravenous; conditions: read-out: beta t1/2 (converted); in short: as §3
[14] = AUC (0 to infinity) in Sprague-Dawley rat lung at 2 x 50 mg/kg, iv; assay type: ADME, organism-based; set-up: time infinity, dose 50 mg/kg, route intravenous; in short: as §3
[15] = AUC (0 to infinity) in Sprague-Dawley rat brain at 2 x 50 mg/kg, iv; assay type: ADME, organism-based; set-up: time infinity, dose 50 mg/kg, route intravenous; in short: as §3
[16] = AUC (0 to infinity) in Sprague-Dawley rat kidney at 2 x 50 mg/kg, iv; assay type: ADME, organism-based; set-up: time infinity, dose 50 mg/kg, route intravenous; in short: as §3
[17] = AUC (0 to infinity) in Sprague-Dawley rat plasma at 2 x 50 mg/kg, iv; assay type: ADME, organism-based; set-up: time infinity, dose 50 mg/kg, route intravenous; in short: as §3
[18] = Cmax in Sprague-Dawley rat lung at 2 x 50 mg/kg, iv; assay type: ADME, organism-based; set-up: dose 50 mg/kg, route intravenous; in short: as §3
[19] = Cmax in Sprague-Dawley rat heart at 2 x 50 mg/kg, iv; assay type: ADME, organism-based; set-up: dose 50 mg/kg, route intravenous; in short: as §3
[20] = Cmax in Sprague-Dawley rat brain at 2 x 50 mg/kg, iv; assay type: ADME, organism-based; set-up: dose 50 mg/kg, route intravenous; in short: as §3
[21] = Cmax in Sprague-Dawley rat kidney at 2 x 50 mg/kg, iv; assay type: ADME, organism-based; set-up: dose 50 mg/kg, route intravenous; in short: as §3
[22] = Cmax in Sprague-Dawley rat liver at 2 x 50 mg/kg, iv; assay type: ADME, organism-based; set-up: dose 50 mg/kg, route intravenous; in short: as §3
[23] = Cmax in Sprague-Dawley rat plasma at 2 x 50 mg/kg, iv; assay type: ADME, organism-based; set-up: dose 50 mg/kg, route intravenous; in short: as §3
Canis familiaris = assay: Toxicity in beagle dog assessed as clinical signs of toxicity up to 100 mg/kg, iv; assay type: organism-based, Canis lupus familiaris; set-up: dose 100 mg/kg, route intravenous; conditions: in vivo
In short: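 Beagle dogs given single iv infusions up to 100 mg/kg. Clinical signs and cardiovascular function, including QT interval, were monitored.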

[24] = Toxicity in iv dosed dog administered bid for 2 weeks; assay type: organism-based, Canis lupus familiaris; conditions: in vivo
In short: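 Dogs dosed iv twice daily for 14 days; NOAEL determined, with body weight monitored.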

[25] = Toxicity in iv dosed rat; assay type: organism-based; conditions: in vivo
In short: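 Rats given a single intravenous dose for maximum tolerated dose. A separate 2-week study used twice-daily intravenous dosing, with NOAEL set from clinical findings and macroscopic and microscopic examination. Safety pharmacology used single intravenous injections up to 200 mg/kg, assessing central nervous system and respiratory functions.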

Albumin = Albumin (Homo sapiens, UniProt P02768); assay: Binding affinity to human serum albumin; assay type: ADME; conditions: isolated protein
[26] = Thermodynamic aqueous solubility of the compound in 1 to 5% of glucose; assay type: physicochemical; conditions: 1 to 5% glucose in water; read-out: Therm_solubility
In short: (§4)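 Solubility measured in an aqueous solution containing 20% hydroxypropyl-β-cyclodextrin together with 1–5% glucose.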

[27] = Thermodynamic aqueous solubility of the compound in 20% hydroxypropyl-beta-cyclodextrin; assay type: physicochemical; conditions: 20% hydroxypropyl-beta-cyclodextrin in water; read-out: Therm_solubility; in short: as §4
[28] = test system: Staphylococcus epidermidis; assay: Antibacterial activity against methicillin-resistant Staphylococcus epidermidis; assay type: functional
Staphylococcus aureus [29] = assay: Antibacterial activity against methicillin-susceptible Staphylococcus aureus; assay type: functional
[30] = Cytotoxicity against human HepG2 cells; assay type: cell-based; conditions: read-out: ED50 (the source's name)
Streptococcus pneumoniae = assay: Antibacterial activity against Streptococcus pneumoniae D39 after 18 hrs by broth microdilution method; assay type: functional; conditions: D39, 18 h
In short: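 CLSI broth microdilution with 2-fold dilutions from 0.06 to 64 μg/mL. Cation-adjusted Mueller–Hinton broth with 2.5% lysed horse blood, inoculum 5 × 10^5 CFU/mL, grown at 35 °C for 18 h in 5% CO2. MIC is the lowest concentration showing no visible growth.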

Enterococcus faecalis = assay: Antibacterial activity against Enterococcus faecalis ATCC 29212 after 18 hrs by broth microdilution method; assay type: functional; conditions: ATCC 29212, 18 h
In short: (§5)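 CLSI broth microdilution with serial 2-fold dilutions from 0.06 to 64 μg/mL. Cation-adjusted Mueller–Hinton broth, inoculum 5 × 10^5 CFU/mL, incubated at 35 °C for 18 h. MIC taken as the lowest concentration with no visible growth.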

Rattus norvegicus = assay: Toxicity in rat assessed as effect on central nervous system and respiratory functions up to 200 mg/kg, iv; assay type: organism-based; set-up: dose 200 mg/kg, route intravenous; conditions: in vivo
In short: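 Safety pharmacology in rats given single iv injections up to 200 mg/kg. Clinical signs, central nervous system effects and respiratory function were monitored.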

Escherichia coli [31] = assay: Antibacterial activity against Escherichia coli C7 after 18 hrs by broth microdilution method; assay type: functional; conditions: C7, 18 h
Staphylococcus aureus [32] = assay: Antibacterial activity against Staphylococcus aureus CIP54.146 after 18 hrs by broth microdilution method; assay type: functional; conditions: CIP54.146, 18 h; in short: as §5

Chain of Albumin (P02768 whole entry): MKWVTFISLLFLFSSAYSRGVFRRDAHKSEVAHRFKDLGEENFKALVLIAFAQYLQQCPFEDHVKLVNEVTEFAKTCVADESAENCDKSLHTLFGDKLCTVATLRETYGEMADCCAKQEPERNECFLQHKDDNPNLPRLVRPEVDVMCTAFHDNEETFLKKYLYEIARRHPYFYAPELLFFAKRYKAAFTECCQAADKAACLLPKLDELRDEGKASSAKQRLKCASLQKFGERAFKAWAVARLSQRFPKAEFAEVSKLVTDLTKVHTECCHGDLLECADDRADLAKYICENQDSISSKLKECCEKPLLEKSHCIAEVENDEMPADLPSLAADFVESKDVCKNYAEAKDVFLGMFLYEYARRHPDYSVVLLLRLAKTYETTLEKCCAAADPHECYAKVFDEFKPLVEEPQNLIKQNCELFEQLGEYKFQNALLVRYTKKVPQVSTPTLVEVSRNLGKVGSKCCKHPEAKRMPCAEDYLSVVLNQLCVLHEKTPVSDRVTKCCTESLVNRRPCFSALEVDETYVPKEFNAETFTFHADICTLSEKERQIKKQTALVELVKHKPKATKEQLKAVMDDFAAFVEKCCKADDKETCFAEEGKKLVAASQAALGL

Q: For `CCc1cc(O)c(Oc2ccc(C(N)=O)cc2F)cc1F`, which clearance [1] is on record?
A: 107 mL/min/kg

Q: What about the MIC90 (Escherichia coli [2]) of the same compound?
A: 1 µg/mL (≈ 3.41 µM)

Q: And the MIC90 (Moraxella catarrhalis)?
A: 2 µg/mL (≈ 6.82 µM)

Q: What about the MIC90 (Haemophilus influenzae) of the same compound?
A: 0.5 µg/mL (≈ 1.7 µM)

Q: What about the MIC90 (Neisseria meningitidis) of the same compound?
A: 0.25 µg/mL (≈ 0.852 µM)

Q: And the MIC90 (Neisseria gonorrhoeae)?
A: 0.25 µg/mL (≈ 0.852 µM)

Q: And the Activity (Staphylococcus aureus [3])?
A: Active

Q: What about the Activity (Staphylococcus aureus [4]) of the same compound?
A: Active

Q: And the ED50 (Staphylococcus aureus [5])?
A: 28.3 mg/kg

Q: What about the ED50 (Staphylococcus aureus [6]) of the same compound?
A: 45.1 mg/kg

Q: And the ED50 (Staphylococcus aureus [7])?
A: 19.3 mg/kg

Q: And the MIC (Staphylococcus aureus [8])?
A: 0.06 µg/mL (≈ 0.205 µM)

Q: What about the MIC (Staphylococcus aureus [9]) of the same compound?
A: 0.06 µg/mL (≈ 0.205 µM)

Q: What about the MIC (Staphylococcus aureus [10]) of the same compound?
A: 0.06 µg/mL (≈ 0.205 µM)

Q: What about the half-life [11] of the same compound?
A: 5.9 h

Q: And the half-life [12]?
A: 9.2 h

Q: And the half-life [13]?
A: 4.9 h

Q: What about the AUC(0-inf) [14] of the same compound?
A: 18400 ng·h/mL

Q: And the AUC(0-inf) [15]?
A: 27600 ng·h/mL

Q: And the AUC(0-inf) [16]?
A: 20300 ng·h/mL

Q: And the AUC(0-inf) [17]?
A: 13900 ng·h/mL

Q: And the Cmax [18]?
A: 28900 ng/g

Q: What about the Cmax [19] of the same compound?
A: 42100 ng/g

Q: And the Cmax [20]?
A: 37800 ng/g

Q: And the Cmax [21]?
A: 63000 ng/g

Q: What about the Cmax [22] of the same compound?
A: 51700 ng/g

Q: And the Cmax [23]?
A: 30400 ng/mL

Q: And the Activity (Canis familiaris)?
A: Non-toxic

Q: What about the NOAEL at 336 h [24] of the same compound?
A: 100 mg/kg/day

Q: And the MTD [25]?
A: > 200 mg/kg

Q: What about the Activity (Albumin) of the same compound?
A: 95%

Q: And the solubility thermodynamic [26]?
A: 11.3 mg/mL (≈ 38500 µM)

Q: And the solubility thermodynamic [27]?
A: 11.3 mg/mL (≈ 38500 µM)

Q: And the MIC90 [28]?
A: 2 µg/mL (≈ 6.82 µM)

Q: What about the MIC90 (Staphylococcus aureus [29]) of the same compound?
A: 0.06 µg/mL (≈ 0.205 µM)

Q: And the CC50 [30]?
A: > 32 µg/mL

Q: And the MIC (Streptococcus pneumoniae)?
A: > 32 µg/mL

Q: And the MIC (Enterococcus faecalis)?
A: > 32 µg/mL

Q: What about the Activity (Rattus norvegicus) of the same compound?
A: Non-toxic

Q: What about the MIC (Escherichia coli [31]) of the same compound?
A: 0.5 µg/mL (≈ 1.7 µM)

Q: What about the MIC (Staphylococcus aureus [32]) of the same compound?
A: 0.062 µg/mL (≈ 0.211 µM)
